The list is not random: actives were taken first. Their share in the collection is about 1.8%.
M4 PAM: potentiates acetylcholine response at human M4 receptor | CHO-K1 hM4/Gqi5, Fluo-8 calcium fluorescence, ACh EC20; 0% = ACh EC20, 100% = maximal ACh | activation, % at 3 µM | 360,000 tested, 0.4% active | AID 624126;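 active means activation above its plate's cutoff, the mean activation of sample wells plus 3 SD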
M4 ag: agonists of human muscarinic M4 receptor (CHRM4) | CHO-K1 hM4/Gqi5, Fluo-8 calcium fluorescence; vehicle 0%, full acetylcholine response 100% | P08173 | 360,000 tested, 0.14% active | activation, % at 3 µM;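 active means activation above the run mean over all test wells plus 3 SD, cut at about 32% in these data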;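 further: peak over basal fluorescence ratio per well then scaled between controls; 0% = DMSO wells and 100% = acetylcholine at EC100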
CHRM5 agonist: CHRM5 agonism in calcium assay. activation, % at 3 µM. 360,000 tested, 0.19% active. CHO-K1 hM5 cells, Fluo-8 calcium fluorescence; 0% DMSO wells, 100% maximal acetylcholine response. P08912;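 active means activation above the run's mean over test compounds plus 3 SD, cut at about 23% in these data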;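 further: signal is peak over basal fluorescence ratio across the kinetic read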
Target sequence (P08912 whole entry, looked up): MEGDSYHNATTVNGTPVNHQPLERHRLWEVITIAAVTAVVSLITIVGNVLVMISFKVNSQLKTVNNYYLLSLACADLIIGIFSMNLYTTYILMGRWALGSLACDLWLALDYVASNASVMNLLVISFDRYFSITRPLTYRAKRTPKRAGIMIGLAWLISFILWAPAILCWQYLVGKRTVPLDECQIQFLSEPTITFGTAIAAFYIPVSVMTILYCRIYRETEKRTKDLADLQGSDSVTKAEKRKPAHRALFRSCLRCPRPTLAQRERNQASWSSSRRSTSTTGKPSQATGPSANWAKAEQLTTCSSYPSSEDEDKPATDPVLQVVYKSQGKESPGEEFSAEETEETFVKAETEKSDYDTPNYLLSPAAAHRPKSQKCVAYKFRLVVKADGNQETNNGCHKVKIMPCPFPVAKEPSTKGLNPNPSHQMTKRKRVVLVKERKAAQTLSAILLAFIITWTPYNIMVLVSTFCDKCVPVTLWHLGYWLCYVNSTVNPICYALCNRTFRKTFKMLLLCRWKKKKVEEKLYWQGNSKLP
M4 antag: antagonists of human muscarinic M4 receptor (CHRM4); inhibition, % at 3 µM; CHO-hM4 cells, ACh EC80, Fluo-8 calcium fluorescence; P08173; 360,000 tested, 0.73% active;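 active means inhibition above its plate's cutoff, the mean inhibition of sample wells plus 3 SD, cut at about 27% in these data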;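 further: 0% = acetylcholine EC80 with DMSO and 100% = DMSO without agonist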
CHRM5 antagonist: antagonists of human muscarinic M5 receptor (CHRM5); 360,000 tested, 0.59% active; inhibition, % at 3 µM; CHO-hM5 cells, Fluo-8 calcium fluorescence, ACh EC80; P08912;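 active means inhibition above a per-plate cutoff, the mean of that plate's test compounds plus 3 SD, cut at about 27% in these data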;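 further: 0% = acetylcholine EC80 with DMSO and 100% = DMSO without agonist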
CHRM5 PAM: potentiates acetylcholine response at human M5 receptor; P08912; CHO-K1 hM5, Fluo-8 calcium, ACh EC20 PAM; 0% = ACh EC20, 100% = ACh EC100; activation, % at 3 µM; 360,000 tested, 0.3% active;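 active means activation above the run cutoff, the mean activation of all test compounds plus 3 SD, cut at about 18% in these data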
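Test system: CHO-K1 hM5 cells / Doses: single-point, 3 µM nominal / Times: Post-acetylcholine fluorescence recording 140 s / Technique: Fluo-8 calcium fluorescence / Measure: Max/basal fluorescence ratio as % of EC20–EC100 ACh window / Benchmarks: low control EC20 acetylcholine (0%), high control EC100 acetylcholine (100%) / Replicates: one well per compound, no replicates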
Starred values were filed as active, the others as inactive.

SMILES	M4 PAM	M4 ag	CHRM5 agonist	M4 antag	CHRM5 antagonist	CHRM5 PAM
O=C(O)Cn1c(=O)cnc2ccccc21	6	2	-3	27*	11	0
Cc1c(Cl)cccc1NC(=S)N1CCCCCC1	5	0	-2	-3	-3	12
CC(=O)c1ccc(S(=O)c2ccccc2)cc1 (stereo not drawn)	34*	2	-5	-3	0	2
COc1ccc(NC(=O)N(C)C[C@H]2OCc3cn(nn3)CCCC(=O)N([C@@H](C)CO)C[C@@H]2C)cc1	6	0	0	-13	-7	3
NC(=O)COC(=O)CC12CC3CC(CC(C3)C1)C2	-3	0	-2	6	4	3
COc1ccc(OC)c(C(=O)CCCC(=O)c2cc(OC)ccc2OC)c1	-6	2	-5	31*	4	-5
CCn1c(N)c(C(=O)Nc2ccccc2C(=O)OC)sc1=S	37*	1	-1	-14	3	8
Cc1cc(C)n(-c2nc3c(c(=O)[nH]c(=O)n3C)n2CC(O)COc2ccc(Cl)cc2Cl)n1 (stereo not drawn)	-1	0	-10	-11	-2	22*
COC(=O)c1ccc(N)cc1O	14	1	-4	2	-5	22*
CCc1cccc(NC(=O)C2CCN(c3ncnc4sc(C)c(C)c34)CC2)c1	20	10	-3	12	9	-36
COc1cc(C(=O)NCc2ccccc2)ccc1OC(F)F	3	0	-2	-1	10	-6
CCCC1NC(=O)c2cccnc2-n2c1nc1ccc(Cl)cc1c2=O (stereo not drawn)	10	0	1	-1	2	2
CC[C@H](C)Cc1cn([C@@H](CCCCN)C(=O)NCCCCCCCCCCC(=O)N2CCNCC2)nn1	3	0	-10	-5	3	7
CC(C)C1C(=O)N(Cc2cn(CC3CCCCC3)nn2)CCS(=O)(=O)N1Cc1ccc(-c2ccccc2)cc1 (stereo not drawn)	3	1	0	-15	0	3
Cc1ccccc1C(=O)N1CCN(S(=O)(=O)c2cccs2)CC1	0	0	-1	27*	-8	2
c1ccc(COc2ccc(CNCc3cccs3)cc2)cc1	-27	7	-10	33*	5	-10
Cc1ccc(N2CCCn3c2cc(C)c(C#N)c3=O)cc1Cl	38*	1	-1	1	-5	6
Cc1[nH]c(=O)[nH]c(=O)c1S(=O)(=O)Nc1ccc(Br)cc1F	-1	0	-3	2	12	-2
CCN(CC)C(=O)c1[nH]cnc1C(=O)NCC(=O)OCc1ccccc1	-12	24	3	24	27*	-29
CCCCn1c(C)cc(C)c(S(=O)(=O)c2ccccc2C)c1=O	-1	-1	-12	-5	2	1
Oc1ccc2c(c1)OCC1(O)Cc3cc(O)c(O)cc3C21 (stereo not drawn)	-17	52*	8	6	6	-4
COC(=O)[C@]12CCCCC=C1N(CCc1ccc(OC)c(OC)c1)C(=O)[C@H](CC(=O)NCc1cccc(C(F)(F)F)c1)C2	-2	27	4	-6	6	-14
CSc1ccc(CNCC2CCCO2)cc1 (stereo not drawn)	4	1	-12	-6	0	5
O=C(Nc1ccn(CCOC(=O)c2ccccc2)c(=O)n1)c1ccccc1	-2	4	3	6	11	-16
Cc1ccccc1C(=O)NC1CCN(Cc2nnnn2C2CCCC2)CC1	5	0	-1	-7	27	32*
SMILES	M4 PAM	M4 ag	CHRM5 agonist	M4 antag	CHRM5 antagonist	CHRM5 PAM
Cc1ccc(OCC(=O)NC(=S)Nc2cccc(C)n2)cc1	9	-1	-2	-9	-4	6
Cc1ccc(NC(=S)c2nc3ccccc3[nH]2)cc1	20	-3	21	0	47*	0
Cn1c(SCC(N)=O)nnc1-c1ccc(S(=O)(=O)N2CCCC2)cc1	0	2	-4	-4	10	-2
CCNS(=O)(=O)c1ccc(CCC(=O)Nc2ccc(C(=O)OC)cc2)cc1	29*	4	1	-7	3	-2
Nc1ccc(-c2nc3c(ccc4ccccc43)[nH]2)cc1	4	1	5	-9	-1	-2
O=C(CC1NCCNC1=O)Nc1ccccc1 (stereo not drawn)	8	2	-1	-7	3	2
O=C(NCC(c1ccco1)N1CCOCC1)c1ccc(F)c(F)c1 (stereo not drawn)	5	1	2	-1	2	-3
Cc1cc(C(=O)NC2CCCc3c2cnn3-c2ccc(C(C)(C)C)cc2)nn1C (stereo not drawn)	-9	12	-1	20	35*	-16
C=CCn1c(C)c(C(C)=O)c(N2CCCC2)nc1=S	-14	0	-13	72*	-1	7
NS(=O)(=O)c1ccc(NC(=O)COC(=O)c2ccc(S(=O)(=O)N3CCOCC3)cc2)cc1	0	0	2	8	3	-6
CCN1CCN(c2ncnc3scc(-c4ccc(C)c(C)c4)c23)CC1	-16	1	-8	27*	46*	-18
C#Cc1cccc(Nc2nc(NCc3ccccc3)nc3ccsc23)c1	-11	11	3	27*	23	-18
CCOC(=O)c1c(NC(=O)COC(=O)CCOc2ccc(C)cc2)sc(C(=O)N(C)C)c1C	13	1	0	-7	-26	19*
Cc1cc(C)n(C(=O)c2c([N+](=O)[O-])c(C)nn2C)n1	-8	-1	-1	9	12	-3
CC1Cc2cc(S(=O)(=O)N3CCC(C(=O)N4CCN(c5ccccc5F)CC4)CC3)ccc2N1C(=O)C1CC1 (stereo not drawn)	-11	15	2	37*	30*	-11
CCOc1ccc(CCN2C(=O)C(=O)N([C@@H](Cc3ccccc3)CN3CCC[C@H]3CN3C(=O)C(=O)NC[C@@H]3Cc3ccccc3)C[C@@H]2Cc2ccc(O)cc2)cc1	11	0	0	-13	-5	6
CCC(C)NC(=O)C(NS(=O)(=O)c1cccc2nsnc12)c1ccccc1 (stereo not drawn)	5	1	-9	-15	-2	35*
CN(C)/C=C1/OC(=O)C(C#N)=C1c1ccc(Cl)cc1	4	1	-2	11	9	1
CC(C)(C)Cc1c(-c2cccc(Br)c2)nc2ccc(Cl)cn12	-10	0	-7	8	4	2
O=C(N/C(=C/c1ccccc1Cl)C(=O)N1CCCCC1)c1ccco1	-1	4	5	6	-26	3
CCOC1CCCc2oc(-c3ccc(OC)cc3)c(C(=O)NCCCCO)c21 (stereo not drawn)	11	1	0	-17	10	-8
